Activity calls are given as the source filed them. The calls are words filed in the database; no cut-off is given here.
Legend:
[1] = Ratio of drug level in brain to blood in Sprague-Dawley rat at 3 mg/kg, po after 2 hrs; assay type: ADME, organism-based; set-up: dose 3 mg/kg, route oral
How it was run: (§1)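 Rats dosed 3 mg/kg orally; total compound levels measured in brain and blood at 2, 4 and 8 h, brain/blood ratio derived. Mean ± SD of three rats.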

[2] = target: T1, 5-hydroxytryptamine receptor 1A (Homo sapiens, UniProt P08908); test: Agonist activity at human cloned 5HT1A receptor expressed in CHO cells assessed as stimulation of [35S]GTPgammaS binding after 30 mins by liquid scintillation counting; assay type: functional, cell-based
T1 sequence (P08908 whole entry): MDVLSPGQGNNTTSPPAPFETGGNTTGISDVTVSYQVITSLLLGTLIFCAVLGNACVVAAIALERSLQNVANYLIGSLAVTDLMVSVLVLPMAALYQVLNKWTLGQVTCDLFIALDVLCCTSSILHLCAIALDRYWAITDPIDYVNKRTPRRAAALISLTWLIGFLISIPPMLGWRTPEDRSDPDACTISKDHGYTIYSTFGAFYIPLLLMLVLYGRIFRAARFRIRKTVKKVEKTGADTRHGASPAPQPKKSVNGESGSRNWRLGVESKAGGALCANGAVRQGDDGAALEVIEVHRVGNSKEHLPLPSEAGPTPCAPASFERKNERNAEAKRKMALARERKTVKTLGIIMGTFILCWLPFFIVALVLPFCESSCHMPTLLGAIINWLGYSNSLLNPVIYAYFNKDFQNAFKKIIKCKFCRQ
How it was run: (§2)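 Membranes from CHO cells expressing human 5-HT1A were diluted in 20 mM HEPES/3 mM MgCl2/120 mM NaCl, pH 7.4. They were preincubated with 20 μM GDP and test drug for 20 min at 30 °C, then held on ice for 15 min. [35S]GTPγS (100 pM) was added for 30 min at 30 °C. Samples were filtered, washed with cold HEPES/MgCl2 buffer, and bound radioactivity counted; EC50 and Emax reported.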

[3] = target: T2, 5-hydroxytryptamine receptor 3A (Homo sapiens, UniProt P46098); test: Displacement of [3H]BRL-43694 from human 5HT3 receptor expressed in HEK293 cells by liquid scintillation counting; assay type: cell-based
T2 sequence (P46098 whole entry): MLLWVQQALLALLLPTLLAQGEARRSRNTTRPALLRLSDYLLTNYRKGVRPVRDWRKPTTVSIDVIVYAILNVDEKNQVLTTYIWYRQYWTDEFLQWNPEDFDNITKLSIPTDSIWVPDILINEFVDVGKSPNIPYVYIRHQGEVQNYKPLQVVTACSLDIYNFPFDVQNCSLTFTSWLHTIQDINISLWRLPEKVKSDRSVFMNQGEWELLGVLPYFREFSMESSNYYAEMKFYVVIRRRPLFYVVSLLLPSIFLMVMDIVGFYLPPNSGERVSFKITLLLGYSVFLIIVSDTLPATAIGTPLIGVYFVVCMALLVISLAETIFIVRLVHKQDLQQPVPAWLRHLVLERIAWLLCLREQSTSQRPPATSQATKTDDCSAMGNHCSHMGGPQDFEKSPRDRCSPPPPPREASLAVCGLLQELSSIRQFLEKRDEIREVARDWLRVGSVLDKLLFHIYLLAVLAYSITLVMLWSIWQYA
How it was run: (§3)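 HEK-293 membranes expressing human 5-HT3 were incubated with 0.5 nmol/L [3H]BRL-43694 (final) for 60 min at 25 °C. Buffer: 50 mM Tris-HCl, 5 mM MgCl2, 1 mM EDTA, pH 7.5. Compound came from 270 μmol/L DMSO stock, diluted in buffer. Filtration was through GF/B presoaked in 0.5% polyethyleneimine, with two cold Tris washes. Run in duplicate or triplicate; percent inhibition calculated.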

[4] = target: T1, 5-hydroxytryptamine receptor 1A; test: Displacement of [3H]8-OH-DPAT from human 5HT1A receptor expressed in CHO cells by liquid scintillation counting; assay type: cell-based
How it was run: (§4)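 CHO-cell membranes with human 5-HT1A were incubated with 0.25 nmol/L [3H]8-OH-DPAT (final) for 60 min at 27 °C. Buffer: 50 mM Tris-HCl, 10 mM MgSO4, 0.5 mM EDTA, 0.1% ascorbic acid, pH 7.4. Compound came from 270 μmol/L DMSO stock, diluted in buffer. Filtration was through GF/C presoaked in 0.3% polyethyleneimine, with two cold Tris washes. Run in duplicate or triplicate; percent inhibition of binding calculated.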

[5] = Ratio of drug level in brain to blood in Sprague-Dawley rat at 3 mg/kg, po after 8 hrs; assay type: ADME, organism-based; set-up: dose 3 mg/kg, route oral; how it was run: as §1
[6] = Drug level in Sprague-Dawley rat brain at 3 mg/kg, po after 8 hrs by HPLC analysis; assay type: ADME, organism-based; set-up: dose 3 mg/kg, route oral; conditions: read-out: Drug uptake
How it was run: (§5)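 Total compound concentration was measured in brain and blood at 2, 4 and 8 h after a single oral 3 mg/kg dose. Brain/blood ratio was also derived. Values are mean ± SD of three rats.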

[7] = Drug level in Sprague-Dawley rat brain at 3 mg/kg, po after 4 hrs by HPLC analysis; assay type: ADME, organism-based; set-up: dose 3 mg/kg, route oral; conditions: read-out: Drug uptake; how it was run: as §5
[8] = Drug level in Sprague-Dawley rat blood at 3 mg/kg, po after 4 hrs by HPLC analysis; assay type: ADME, organism-based; set-up: dose 3 mg/kg, route oral; conditions: whole blood, read-out: Drug uptake; how it was run: as §5
[9] = Drug level in Sprague-Dawley rat blood at 3 mg/kg, po after 8 hrs by HPLC analysis; assay type: ADME, organism-based; set-up: dose 3 mg/kg, route oral; conditions: whole blood, read-out: Drug uptake; how it was run: as §5
[10] = Drug level in Sprague-Dawley rat blood at 3 mg/kg, po after 2 hrs by HPLC analysis; assay type: ADME, organism-based; set-up: dose 3 mg/kg, route oral; conditions: whole blood, read-out: Drug uptake; how it was run: as §5
[11] = Drug level in Sprague-Dawley rat brain at 3 mg/kg, po after 2 hrs by HPLC analysis; assay type: ADME, organism-based; set-up: dose 3 mg/kg, route oral; conditions: read-out: Drug uptake; how it was run: as §5
[12] = Ratio of drug level in brain to blood in Sprague-Dawley rat at 3 mg/kg, po after 4 hrs; assay type: ADME, organism-based; set-up: dose 3 mg/kg, route oral; how it was run: as §1
[13] = target: T3, 5-hydroxytryptamine receptor 3A (Cavia porcellus) (UniProt O70212); test: Inhibition of 5HT3 receptor-mediated contraction of guinea pig ileum at 1 umol/L after 20 mins relative to control; assay type: tissue-based
T3 sequence (whole entry): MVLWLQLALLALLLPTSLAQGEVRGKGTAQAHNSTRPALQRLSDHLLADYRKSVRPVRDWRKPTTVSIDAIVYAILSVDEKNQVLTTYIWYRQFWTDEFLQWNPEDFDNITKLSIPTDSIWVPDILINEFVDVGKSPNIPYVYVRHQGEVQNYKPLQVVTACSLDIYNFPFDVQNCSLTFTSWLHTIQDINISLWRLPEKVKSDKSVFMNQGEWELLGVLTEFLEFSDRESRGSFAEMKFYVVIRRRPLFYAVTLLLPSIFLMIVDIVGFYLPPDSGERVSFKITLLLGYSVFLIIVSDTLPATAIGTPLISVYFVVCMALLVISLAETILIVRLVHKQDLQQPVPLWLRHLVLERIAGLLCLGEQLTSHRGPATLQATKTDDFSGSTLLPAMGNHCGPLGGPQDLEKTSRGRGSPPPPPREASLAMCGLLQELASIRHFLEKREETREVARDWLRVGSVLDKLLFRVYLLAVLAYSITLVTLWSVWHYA
How it was run: (§6)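 Ileum strips in Tyrode solution at 37 °C, gassed 5% CO2/95% O2, isotonic contractions under 1 g load. After at least 3 stable contractions to 10 μM 2-methyl-5-HT, tissue exposed to compound or DMSO vehicle for 20 min, then 10 μM 2-methyl-5-HT re-added; contraction expressed as % inhibition of control.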

[14] = target: T3, 5-hydroxytryptamine receptor 3A (Cavia porcellus); test: Inhibition of 5HT3 receptor-mediated contraction of guinea pig ileum at 0.1 umol/L after 20 mins relative to control; assay type: tissue-based; how it was run: as §6
[15] = target: T4, 5-hydroxytryptamine receptor 1A (Homo sapiens) (UniProt P08908); test: Agonist activity at human cloned 5HT1A receptor expressed in CHO cells assessed as stimulation of [35S]GTPgammaS binding at 900 uL after 30 mins by liquid scintillation counting; assay type: functional, cell-based; how it was run: as §2
T4 sequence (whole entry): T1 sequence (P08908 whole entry)

[16] = tested on: Rattus norvegicus; test: Reduction in wrap restraint stress-induced defecation in rat diarrhea-predominant irritable bowel syndrome model at 1 to 10 mg/kg, po administered 1 hr prior to induction of stress; assay type: functional, organism-based
How it was run: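 Lightly anesthetized rats had upper bodies wrapped with adhesive tape, then returned to observation cages; feces counted 1 h after wrapping. Compound or vehicle given orally 1 h before restraint; unwrapped animals as normal group. n = 8 per group, mean (SD); Wilcoxon and nonparametric Dunnett's tests.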

[17] = target: T4, 5-hydroxytryptamine receptor 1A (Homo sapiens); test: Displacement of [3H]8-OH-DPAT from human 5HT1A receptor expressed in CHO cells at 100 nM by liquid scintillation counting; assay type: cell-based; how it was run: as §4
[18] = target: T4, 5-hydroxytryptamine receptor 1A (Homo sapiens); test: Displacement of [3H]8-OH-DPAT from human 5HT1A receptor expressed in CHO cells at 1000 nM by liquid scintillation counting; assay type: cell-based; how it was run: as §4
[19] = target: T5, 5-hydroxytryptamine receptor 3A (Homo sapiens) (UniProt P46098); test: Displacement of [3H]BRL-43694 from human 5HT3 receptor expressed in HEK293 cells at 100 nM by liquid scintillation counting; assay type: cell-based; how it was run: as §3
T5 sequence (whole entry): T2 sequence (P46098 whole entry)

[20] = target: T5, 5-hydroxytryptamine receptor 3A (Homo sapiens); test: Displacement of [3H]BRL-43694 from human 5HT3 receptor expressed in HEK293 cells at 1000 nM by liquid scintillation counting; assay type: cell-based; how it was run: as §3
[21] = tested on: Rattus norvegicus; test: […] activity in rat assessed as inhibition of 5HT-induced bradycardia at 10 ug/kg, iv by von Benzold-Jarisch reflex assay; assay type: functional
[22] = tested on: Rattus norvegicus; test: Induction of 5HT1A receptor-mediated behavioral activity in rat assessed as appearance of flat body posture at 10 mg/kg, iv after 30 mins; assay type: functional, organism-based; set-up: dose 10 mg/kg
How it was run: (§7)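 Rats were conditioned to test procedures over 2 weeks and acclimated to the test cage for 1 h. Vehicle was saline containing diluted HCl. Lower lip retraction and flat body posture were scored on a 0–3 scale at 5, 10, 20 and 30 min after dosing.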

[23] = tested on: Rattus norvegicus; test: Effect on 5HT1A receptor-mediated hypothermic effect in rat assessed as change in rectal temperature at 10 mg/kg, iv after 30 mins; assay type: functional, organism-based; set-up: dose 10 mg/kg
How it was run: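 Rats were conditioned over 2 weeks and acclimated to the cage for 1 h before dosing (vehicle: saline with diluted HCl). Rectal temperature was recorded with a thermistor probe inserted 3 cm, before and 30 min after administration. The change in temperature was reported.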

[24] = tested on: Rattus norvegicus; test: Induction of 5HT1A receptor-mediated lower lip retraction behavior in rat at 10 mg/kg, iv after 30 mins; assay type: functional, organism-based; set-up: dose 10 mg/kg; how it was run: as §7

Row | Kp at 2 h [1] | EC50 [2] [nM] | IC50 [3] [nM] | IC50 [4] [nM] | Kp at 8 h [5] | concentration at 8 h [6] [nM] | concentration at 4 h [7] [nM] | concentration at 4 h [8] [nM] | concentration at 8 h [9] [nM] | concentration at 2 h [10] [nM] | concentration at 2 h [11] [nM] | Kp at 4 h [12] | inhibition [13] [%] | inhibition [14] [%] | Emax [15] [%] | Compound | also measured
1 | 2.99 | 182 | 63.8 | 5.6 | 2.53 | 13 | 32.2 | 10.6 | 5.17 | 21.2 | 63.1 | 3.05 | 95.1 | 80 | 90.3 | Nn1c(SCCCN2CCN(c3ccc4ccccc4n3)CC2)nc2c(c1=O)CCCC2 | –
2 | – | – | – | – | – | – | – | – | – | – | – | – | – | – | – | Cc1[nH]cnc1CN1CCc2c(c3ccccc3n2C)C1=O | inhibition [16]: Active
3 | – | – | – | – | – | – | – | – | – | – | – | – | – | – | – | Nn1c(=O)c2c(nc1[C@H]1CC[C@@H](N3CCN(c4ccc5ccccc5n4)CC3)CC1)CCCC2 | inhibition [17]: 42.3%; inhibition [18]: 91.5%; inhibition [19]: 19.6%; inhibition [20]: 87.3%
4 | 0.332 | 2.5 | 77.6 | 2.5 | 0.338 | 2.96 | 12.9 | 36.1 | 8.98 | 56 | 18.7 | 0.357 | 97.6 | 79.9 | 84.8 | CC(=O)N1CCc2c(sc3nc(SCCCN4CCN(c5ccc6ccccc6n5)CC4)n(N)c(=O)c23)C1 | inhibition in vivo at 0.01 mg/kg [21]: 77%; Activity [22]: Active; deltaT [23]: -0.1 °C; Activity [24]: Active

From ChEMBL document CHEMBL1275331, “Discovery of a novel 5-HT(3) antagonist/5-HT(1A) agonist 3-amino-5,6,7,8-tetrahydro-2-{4-[4-(quinolin-2-yl)piperazin-1-yl]butyl}quinazolin-4(3H)-one (TZB-30878) as an orally bioavailable agent for irritable bowel syndrome” (J Med Chem, 2010)
